Screening results (PubChem BioAssay)
Lmaj promast = Leishmania major promastigote growth inhibition | Leishmania major promastigotes, resazurin fluorescence viability | inhibition, % at 10 µM | 9% of 200,000 active;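 further: promastigotes grown with compound for 44 hours at 28 °C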
G6PDH counter = inhibits Leuconostoc G6PDH, flagging false hits in G6PDH-based assays. Purified L. mesenteroides G6PDH, diaphorase/resazurin coupled fluorescence, 45 min. inhibition, % at 5 µM. 0.12% of 200,000 active. AID 1020
Diaph inh CS = counter-screen for diaphorase-based assays: diaphorase inhibitors and chemical oxidizers; diaphorase resazurin-to-resorufin fluorescence, NADH, 16 min; bacterial (C. kluyveri) enzyme, not human; 0.69% of 190,000 active; inhibition, % at 20 µM; AID 1217;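 active means primary screen inhibition at 20 µM above a set limit, cut at about 50% in these data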
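Benchmarks: positive control wells lacking NADH, neutral wells with DMSO only. System: bacterial diaphorase enzyme (C. kluyveri). Input: 0.14 U/mL diaphorase, enzyme working solution. Detection: resorufin fluorescence, excitation 544 nm, emission 590 nm. Times: 16-min room-temperature incubation before reading.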
Redox H2O2 prof = compounds producing H2O2 with reducing agent – biochemical, NIH compound library profiling, artefact control for MLSCN library redox annotation, primary screen; 0.03% of 200,000 active; activation, % at 10 µM; AID 878; DTT-dependent redox cycling H2O2, phenol red/HRP absorbance; 100% = 100 µM peroxide control, 0% = buffer;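 active means activation of at least 50% relative to the plate's high and low controls in the primary single-dose screen; inactive means activation below 50%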;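 further: compound incubated with DTT at 0.8 mM final as the reducing agent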
Diaphorase act = counter-screen for diaphorase-based assays: diaphorase activators and chemical reducers | Diaphorase/resazurin coupled assay, resorufin fluorescence, 16 min; hits give high values; 1 = vehicle wells, 0 = NADH-free wells | activation factor at 20 µM | 0.005% of 190,000 active;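 active means diaphorase activity raised at least twofold by the compound at 20 µM; inactive means activation factor below 2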
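Assay system: Purified diaphorase enzyme from Clostridium kluyveri | Amount: Enzyme 0.07 U/mL final | Dosing: Compound 20 µM once, DMSO 1% | Timing: 16 min reaction at room temperature | Detection: Fluorescence, excitation 544 nm and emission 590 nm | Evaluation: Higher resorufin formation from activation or reduction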
PfG6PD inh = PfG6PD (Plasmodium falciparum) enzyme inhibition. PfGluPho enzyme, NADPH resazurin-diaphorase fluorescence. inhibition, % at 20 µM. 0.78% of 350,000 active;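 active means inhibition reaching at least a set limit at 20 µM in the primary screen, cut at about 59% in these data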
Large screens that a line does not name were inactive. The full list was thinned out, with hits kept by preference. Unless noted, no stated cut-off is given here; in the data, active means inhibition above about 50%; inactive means the rest.

CCOc1ccc(NC(=O)CN(C)C(=O)Cc2ccc3c(c2)OCCO3)cc1OCC	none (no result: Lmaj promast, G6PDH counter, Diaph inh CS, Redox H2O2 prof, Diaphorase act)
NS(=O)(=O)c1ccc(NC(=O)COc2ccc(C(=O)c3ccc(F)cc3)cc2)cc1	none (no result: Lmaj promast, G6PDH counter, Diaph inh CS, Redox H2O2 prof, Diaphorase act)
C=CCn1c(SCC(=O)Nc2ccc3c(c2)CCC3)nc2ccccc2c1=O	none
CCc1c(O)c(/C(C)=N\O)c(=O)n(-c2ccccc2)c1-c1ccccc1	Lmaj promast 67.3
CC1=CC(C)(C)Nc2ccc(OC(=O)CCN3C(=O)c4ccccc4C3=O)cc21	Lmaj promast 79
Oc1c(N=NC(=S)Nc2ccccc2F)c2ccccc2n1Cc1ccccc1F	Lmaj promast 96
Cc1cccc(N=Cc2c(O)cc(C)oc2=O)c1	Lmaj promast 62
Cn1c(=O)oc2cc(S(=O)(=O)N3CCN(Cc4ccc5c(c4)OCO5)CC3)ccc21	Lmaj promast 75.7
C[n+]1c2n(c3ccccc31)N=C(c1cc(C(C)(C)C)c(O)c(C(C)(C)C)c1)CS2	Lmaj promast 100
COc1cc(NC(=O)c2cc3c(Cl)nc4ccccc4c3s2)cc(OC)c1OC	Lmaj promast 56.8
CCCc1cc(=O)[nH]c(SCC(=O)c2ccc3c(c2)OCCO3)n1	Lmaj promast 61
C=CCn1c(=O)c(C(=O)Nc2ccccc2S(N)(=O)=O)c(O)c2ccccc21	none
O=C(COc1ncnc2ccccc12)Nc1cccc([N+](=O)[O-])c1	none
Cc1ccc(N(CC(=O)N/N=C/c2cccs2)S(C)(=O)=O)cc1	none
Clc1cccc(-c2nnc3sc(-c4ccc5c(c4)OCO5)nn23)c1	none (no result: Lmaj promast, Redox H2O2 prof, PfG6PD inh)
COc1ccc([C@H]2CN(c3ccc(OC)cc3)C(=O)[C@@H]2CC(=O)Nc2ccc(Br)cc2)cc1	none (no result: Lmaj promast, G6PDH counter, Diaph inh CS, Redox H2O2 prof, Diaphorase act)
NC(=O)c1ccccc1N1CCCCC1	none (no result: Lmaj promast, G6PDH counter, Diaph inh CS, Redox H2O2 prof, Diaphorase act)
CCOC(=O)C1=C(c2ccccc2)Nc2ncnn2C1c1cc(OC)ccc1OC (stereo not given)	Lmaj promast 100
Cc1cc(NC(=O)CSc2nc3ccccc3c(=O)n2-c2ccccc2)no1	none
CC(C)C(=O)Nc1sc2c(c1-c1nc3ccccc3[nH]1)CCCC2	Lmaj promast 60.5
O=C(CN1C(=O)NC2(CCCCCCC2)C1=O)Nc1ccc(Cl)cc1	none (no result: Lmaj promast, G6PDH counter, Diaph inh CS, Redox H2O2 prof, Diaphorase act)
Cc1nnc(SCCn2c(N3CCC(Cc4ccccc4)CC3)nc3c2c(=O)[nH]c(=O)n3C)s1	none (no result: Lmaj promast, G6PDH counter, Diaph inh CS, Redox H2O2 prof, Diaphorase act)
Cc1cc(C)cc(OCC(O)CN2CC(C)OC(C)C2)c1 (stereo not given)	none (no result: Lmaj promast, G6PDH counter, Diaph inh CS, Redox H2O2 prof, Diaphorase act)
CCOC(=O)C1(CCOc2ccccc2)CCN(Cc2ccc(OC)cc2)CC1	none (no result: Lmaj promast, G6PDH counter, Diaph inh CS, Redox H2O2 prof, Diaphorase act)
CCOC(=O)C1(CCOc2ccccc2)CCN(CCCn2cccn2)CC1	Lmaj promast 78.8
CCCNC(=O)c1ccc(C)c(NC(=O)C2=C(C)OCCS2)c1	none (no result: Lmaj promast, G6PDH counter, Diaph inh CS, Redox H2O2 prof, Diaphorase act)
O=C(COC(=O)/C(=C/c1cccs1)c1cccs1)NC(c1ccccc1)c1ccccc1	Lmaj promast 96.6 (no result: Redox H2O2 prof)
Cc1ccc(-c2c[n+](CC(=O)N3c4ccccc4Sc4ccccc43)c3n2CCC3)cc1	Lmaj promast 96
CC1C/C(=C/c2ccccn2)C(=O)/C(=C/c2ccccn2)C1 (stereo not given)	Lmaj promast 100.4
O=C1COc2ccc(C(=O)/C=C/c3ccccc3)cc2N1	Lmaj promast 84
COc1ccc(CNc2ncnc3c2[nH]c2ccccc23)cc1	none (no result: Lmaj promast, G6PDH counter, Diaph inh CS, Redox H2O2 prof, Diaphorase act)
CCOc1ccccc1CN1CCNC(=O)C1CC(=O)NCc1ccccn1 (stereo not given)	none (no result: Lmaj promast, G6PDH counter, Diaph inh CS, Redox H2O2 prof, Diaphorase act)
CCOc1ccc(NC(=O)CNC(=O)c2nn(-c3ccc(OC)cc3)c(=O)c3ccccc23)cc1	none (no result: Lmaj promast, G6PDH counter, Diaph inh CS, Redox H2O2 prof, Diaphorase act)
COc1ccc2cc(-c3cc(C(=O)OCC(=O)NC4CCS(=O)(=O)C4)c4ccccc4n3)ccc2c1 (stereo not given)	Lmaj promast 60.0 (no result: Redox H2O2 prof)
Cc1cc(-c2nnc(CCC(=O)NCc3cccc(C(F)(F)F)c3)o2)no1	none (no result: Lmaj promast, G6PDH counter, Diaph inh CS, Redox H2O2 prof, Diaphorase act)
CCOc1ccc(C)cc1S(=O)(=O)n1ccnc1	none
